Measurements as given in ChEMBL document CHEMBL3632511, “Oxopyrido[2,3-d]pyrimidines as Covalent L858R/T790M Mutant Selective Epidermal Growth Factor Receptor (EGFR) Inhibitors” (ACS Med Chem Lett, 2015).
The source made the active and inactive calls. The rule behind the calls is not given here.

How the values were obtained:
[1] = Selectivity ratio of IC50 for wild type EGFR phosphorylation in human A431 cells to IC50 for EGFR L858R/T790M double mutant phosphorylation in human NCI-H1975 cells; assay type: ADME, cell-based
[2] = (§1) AUC (0 to infinity) in Sprague-Dawley rat at 10 mg/kg, po; assay type: ADME, organism-based; set-up: dose 10 mg/kg, route oral, time infinity; settings: Sprague-Dawley, in vivo
Outline: (§2)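 Male Sprague Dawley rats, 3 animals per route; mean values. IV dose 1 mg/kg as a DMSO solution. Oral dose 10 mg/kg, in one of three vehicles by compound: 1% Pluronic F68/2% HPMC/15% HPBCD/82% water–methanesulfonic acid pH 4.5; 20% HPBCD/80% water–methanesulfonic acid pH 4.0; or 1% Pluronic F68/2% HPMC/97% water–methanesulfonic acid pH 4.0.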

[3] = (§3) Clearance in Sprague-Dawley rat at 1 mg/kg, iv; assay type: ADME, organism-based; settings: Sprague-Dawley, in vivo; outline: as §2
Mus musculus [4] = assay: In vivo inhibition of EGFR L858R/T790M double mutant phosphorylation in human NCI-H1975 cells xenografted in athymic nude mouse at 30 mg/kg, po measured at 4 hrs by mesoscale multiplex assay relative to control; assay type: functional
Outline: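 Female athymic nude mice carried matrigel plugs holding 5 x 10⁶ H1975 cells, n = 3 per group. Control or compound given at 30 mg/kg po. Plugs and plasma taken 4 h after dosing. p-EGFR in plug measured by quantitative MSD assay, given as % p-EGFR/PRAS40 vs control.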

[5] = biological target: Tyrosine-protein kinase JAK3 (Homo sapiens, UniProt P52333); assay: Competitive binding affinity to human JAK3 in presence of immobilized ligand
Mus musculus [6] = assay: In vivo inhibition of EGFR L858R/T790M double mutant phosphorylation in human NCI-H1975 cells xenografted in athymic nude mouse at 30 mg/kg, po measured at >12 hrs by mesoscale multiplex assay relative to control; assay type: functional
Outline: (§4)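 Time-course PD in mice carrying matrigel plugs of H1975 cells after a single oral dose of 30 mg/kg. Tumor cell plugs and plasma harvested at 2, 4, 8, 12 and 24 h post dose. Plug p-EGFR measured, and plasma drug concentration taken for Cmax.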

[7] = biological target: Dual specificity protein kinase TTK (Homo sapiens) (UniProt P33981); assay: Competitive binding affinity to human TTK at 1 uM in presence of immobilized ligand relative to control
Outline: (§5)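 Kinase selectivity by competitive binding in the ScanMAX KINOMEscan panel of […] protein and lipid kinases. Compound tested at 1 μM; binding expressed as percentage of control (POC).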

[8] = Fraction unbound in rat plasma at 5 uM by rapid equilibrium dialysis method; assay type: ADME, cell-free
[9] = biological target: Tyrosine-protein kinase JAK1 (Homo sapiens, UniProt P23458); assay: Competitive binding affinity to human JAK1 JH2 domain pseudokinase in presence of immobilized ligand
A-431 = assay: Cytotoxicity against human A431 cells expressing wild-type EGFR assessed as inhibition of cell proliferation after 72 hrs by CellTiter-Glo assay; assay type: cell-based; settings: A-431, 72 h
rat MDR1 (P-gp) [10] = assay: Efflux ratio of permeability across pig LLC-PK1 cells transfected with rat MDR1 gene; assay type: ADME, cell-based, Sus scrofa
[11] = Selectivity ratio of IC50 for wild type EGFR phosphorylation in human A431 cells to IC50 for EGFR 746 to 750 deletion mutant phosphorylation in human HCC827 cells; assay type: ADME, cell-based
[12] = AUC (0 to infinity) in athymic nude mouse xenografted with human NCI-H1975 cells at 30 mg/kg, po; assay type: ADME, organism-based; set-up: dose 30 mg/kg, route oral, time infinity; settings: in vivo
[13] = biological target: Receptor tyrosine-protein kinase erbB-2 (Homo sapiens, UniProt P04626); assay: Competitive binding affinity to human ERBB2 in presence of immobilized ligand
[14] = (§6) Oral bioavailability in Sprague-Dawley rat at 10 mg/kg; assay type: ADME, organism-based; settings: Sprague-Dawley, in vivo; outline: as §2
[15] = biological target: Receptor tyrosine-protein kinase erbB-4 (Homo sapiens, UniProt Q15303); assay: Competitive binding affinity to human ERBB4 in presence of immobilized ligand
[16] = Fraction unbound in human plasma at 5 uM by rapid equilibrium dialysis method; assay type: ADME, cell-free
NCI-H1975 [17] = assay: Cytotoxicity against human NCI-H1975 cells harboring EGFR L858R/T790M double mutant assessed as inhibition of cell proliferation after 72 hrs by CellTiter-Glo assay; assay type: functional, cell-based; settings: NCI-H1975, 72 h
human MDR1 (P-gp) [18] = assay: Efflux ratio of permeability across pig LLC-PK1 cells transfected with human MDR1 gene; assay type: ADME, cell-based, Sus scrofa
[19] = biological target: T1, Epidermal growth factor receptor (Homo sapiens, UniProt P00533); assay: Competitive binding affinity to human wild type EGFR in presence of immobilized ligand
T1 sequence (P00533 whole entry): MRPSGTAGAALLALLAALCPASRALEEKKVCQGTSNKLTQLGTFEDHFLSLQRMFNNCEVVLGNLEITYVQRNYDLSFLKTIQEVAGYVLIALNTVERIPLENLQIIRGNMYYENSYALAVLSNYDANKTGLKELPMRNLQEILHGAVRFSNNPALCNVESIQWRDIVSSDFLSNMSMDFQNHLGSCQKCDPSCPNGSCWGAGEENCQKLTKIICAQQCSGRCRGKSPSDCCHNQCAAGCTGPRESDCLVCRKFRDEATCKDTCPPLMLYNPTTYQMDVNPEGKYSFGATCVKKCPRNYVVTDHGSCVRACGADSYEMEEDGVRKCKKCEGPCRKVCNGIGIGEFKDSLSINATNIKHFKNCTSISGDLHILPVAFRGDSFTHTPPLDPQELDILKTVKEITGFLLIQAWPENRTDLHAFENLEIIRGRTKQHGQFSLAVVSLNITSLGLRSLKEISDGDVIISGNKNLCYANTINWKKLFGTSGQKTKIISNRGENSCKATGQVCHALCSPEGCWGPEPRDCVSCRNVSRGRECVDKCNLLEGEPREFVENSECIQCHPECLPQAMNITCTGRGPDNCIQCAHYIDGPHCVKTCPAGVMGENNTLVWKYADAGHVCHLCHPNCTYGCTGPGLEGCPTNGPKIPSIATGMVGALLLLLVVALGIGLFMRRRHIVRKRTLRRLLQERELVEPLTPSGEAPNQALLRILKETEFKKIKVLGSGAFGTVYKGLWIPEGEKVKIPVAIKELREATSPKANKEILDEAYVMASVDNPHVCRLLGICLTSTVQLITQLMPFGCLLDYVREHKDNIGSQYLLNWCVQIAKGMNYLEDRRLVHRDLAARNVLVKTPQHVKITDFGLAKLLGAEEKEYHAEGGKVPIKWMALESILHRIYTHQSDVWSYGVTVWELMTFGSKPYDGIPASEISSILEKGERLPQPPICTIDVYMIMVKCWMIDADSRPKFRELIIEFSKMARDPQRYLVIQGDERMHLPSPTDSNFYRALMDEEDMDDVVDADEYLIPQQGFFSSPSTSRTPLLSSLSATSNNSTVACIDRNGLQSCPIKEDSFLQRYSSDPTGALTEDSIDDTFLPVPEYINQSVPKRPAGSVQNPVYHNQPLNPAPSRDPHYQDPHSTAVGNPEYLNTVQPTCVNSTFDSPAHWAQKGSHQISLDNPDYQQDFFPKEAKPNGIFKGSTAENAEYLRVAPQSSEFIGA

[20] = biological target: Tyrosine-protein kinase TXK (Homo sapiens, UniProt P42681); assay: Competitive binding affinity to human TXK in presence of immobilized ligand
[21] = biological target: Epidermal growth factor receptor (Homo sapiens, UniProt P00533, 746-750DEL); assay: Inhibition of EGFR 746 to 750 deletion mutant phosphorylation in human HCC827 cells after 60 mins by mesoscale multiplex assay; assay type: cell-based
Sequence of Epidermal growth factor receptor (Homo sapiens, UniProt P00533, 746-750DEL) (P00533 whole entry, looked up, stated change not applied): as the sequence (P00533 whole entry) above

[22] = biological target: T2, Tyrosine-protein kinase BTK (Homo sapiens, UniProt Q06187); assay: Competitive binding affinity to human BTK at 1 uM in presence of immobilized ligand relative to control; outline: as §5
T2 sequence (Q06187 whole entry): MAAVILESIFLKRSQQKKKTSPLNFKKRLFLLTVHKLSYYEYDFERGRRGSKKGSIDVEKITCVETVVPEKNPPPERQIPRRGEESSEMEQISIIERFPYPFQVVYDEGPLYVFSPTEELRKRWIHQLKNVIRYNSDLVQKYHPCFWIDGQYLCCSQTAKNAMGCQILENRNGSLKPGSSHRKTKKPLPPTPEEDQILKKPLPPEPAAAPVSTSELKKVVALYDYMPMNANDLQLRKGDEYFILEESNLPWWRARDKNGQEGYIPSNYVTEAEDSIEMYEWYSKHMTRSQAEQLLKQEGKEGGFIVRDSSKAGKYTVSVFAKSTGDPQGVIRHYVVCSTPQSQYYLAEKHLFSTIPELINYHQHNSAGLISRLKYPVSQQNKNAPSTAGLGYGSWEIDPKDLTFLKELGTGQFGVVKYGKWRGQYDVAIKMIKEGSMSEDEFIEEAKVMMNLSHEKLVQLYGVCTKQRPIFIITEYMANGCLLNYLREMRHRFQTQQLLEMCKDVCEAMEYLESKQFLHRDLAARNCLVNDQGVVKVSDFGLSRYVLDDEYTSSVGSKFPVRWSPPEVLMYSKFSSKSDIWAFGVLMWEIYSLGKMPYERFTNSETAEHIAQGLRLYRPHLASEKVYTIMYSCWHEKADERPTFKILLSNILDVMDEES

[23] = Fraction unbound in dog plasma at 5 uM by rapid equilibrium dialysis method; assay type: ADME, cell-free, Canis lupus familiaris
[24] = Volume of distribution at steady state in Sprague-Dawley rat at 1 mg/kg, iv; assay type: ADME, organism-based; settings: in vivo, read-out: Vdss; outline: as §2
[25] = biological target: T1, Epidermal growth factor receptor; assay: Inhibition of wild type EGFR phosphorylation in human A431 cells after 60 mins by mesoscale multiplex assay; assay type: cell-based, A-431
[26] = biological target: Tyrosine-protein kinase ITK/TSK (Homo sapiens, UniProt Q08881); assay: Competitive binding affinity to human ITK in presence of immobilized ligand
[27] = biological target: Cyclin-G-associated kinase (Homo sapiens, UniProt O14976); assay: Competitive binding affinity to human GAK in presence of immobilized ligand
[28] = biological target: Epidermal growth factor receptor (Homo sapiens, UniProt P00533, T790M); assay: Competitive binding affinity to human EGFR T790M mutant in presence of immobilized ligand; assay type: protein assay
[29] = biological target: Tyrosine-protein kinase Blk (Homo sapiens, UniProt P51451); assay: Competitive binding affinity to human BLK in presence of immobilized ligand
Sequence of Tyrosine-protein kinase Blk (P51451 whole entry): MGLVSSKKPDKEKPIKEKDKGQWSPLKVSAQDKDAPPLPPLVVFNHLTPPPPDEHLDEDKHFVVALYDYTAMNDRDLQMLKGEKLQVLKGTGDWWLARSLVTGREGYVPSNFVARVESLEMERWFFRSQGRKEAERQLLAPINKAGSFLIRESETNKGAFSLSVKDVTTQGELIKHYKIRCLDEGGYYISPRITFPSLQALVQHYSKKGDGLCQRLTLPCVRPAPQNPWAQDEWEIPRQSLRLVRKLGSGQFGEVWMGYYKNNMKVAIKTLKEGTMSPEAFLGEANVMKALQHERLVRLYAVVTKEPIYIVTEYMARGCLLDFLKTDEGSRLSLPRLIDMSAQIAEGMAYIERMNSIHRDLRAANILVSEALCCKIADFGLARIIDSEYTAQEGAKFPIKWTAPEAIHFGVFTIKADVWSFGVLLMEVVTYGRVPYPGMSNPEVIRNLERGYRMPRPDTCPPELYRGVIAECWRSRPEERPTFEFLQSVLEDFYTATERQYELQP

human MDR1 (P-gp) [30] = assay: Permeability across pig LLC-PK1 cells transfected with human MDR1 gene; assay type: ADME, cell-based, Sus scrofa; settings: read-out: permeability
[31] = Cmax in athymic nude mouse xenografted with human NCI-H1975 cells at 30 mg/kg, po measured at 2 hrs; assay type: ADME, organism-based; set-up: dose 30 mg/kg, route oral; settings: in vivo; outline: as §4
rat MDR1 (P-gp) [32] = assay: Permeability across pig LLC-PK1 cells transfected with rat MDR1 gene; assay type: ADME, cell-based, Sus scrofa; settings: read-out: permeability
[33] = Half life in Sprague-Dawley rat at 1 mg/kg, iv; assay type: ADME, organism-based; settings: in vivo; outline: as §2
[34] = Fraction unbound in mouse plasma at 5 uM by rapid equilibrium dialysis method; assay type: ADME, cell-free
Mus musculus [35] = assay: Toxicity in athymic nude mouse xenografted with human NCI-H1975 cells assessed as change in body weight at 30 mg/kg, po qd administered for 2 weeks started on day 6 post tumor implantation; assay type: organism-based; settings: in vivo, 336 h
NCI-H1975 [36] = assay: Antitumor activity against human NCI-H1975 cells xenografted in athymic nude mouse assessed as tumor growth inhibition at 30 mg/kg, po qd administered for 2 weeks started on day 6 post tumor implantation measured on day 19 relative to control; assay type: functional
[37] = AUC (0 to t) in athymic nude mouse xenografted with human NCI-H1975 cells at 30 mg/kg, po qd administered for 2 weeks started on day 6 post tumor implantation; assay type: ADME, organism-based; settings: in vivo
Rattus norvegicus [38] = species: Rattus norvegicus; assay: Hepatobiliary toxicity in Sprague-Dawley rat measured for 4 days; assay type: organism-based; settings: in vivo, 96 h
[39] = biological target: Dual specificity protein kinase TTK (Homo sapiens, UniProt P33981); assay: Competitive binding affinity to human TTK in presence of immobilized ligand
[40] = Cytotoxicity against human HCC827 cells harboring EGFR 746 to 750 deletion mutant assessed as inhibition of cell proliferation after 72 hrs by CellTiter-Glo assay; assay type: functional, cell-based; settings: HCC827, 72 h
[41] = biological target: T2, Tyrosine-protein kinase BTK; assay: Competitive binding affinity to human BTK in presence of immobilized ligand
[42] = biological target: Epidermal growth factor receptor (Homo sapiens, UniProt P00533, L858R/T790M); assay: Inhibition of EGFR L858R/T790M double mutant phosphorylation in human NCI-H1975 cells after 60 mins by mesoscale multiplex assay; assay type: cell-based
Sequence of Epidermal growth factor receptor (Homo sapiens, UniProt P00533, L858R/T790M) (P00533 25-1210 T790M/L858R limits assumed): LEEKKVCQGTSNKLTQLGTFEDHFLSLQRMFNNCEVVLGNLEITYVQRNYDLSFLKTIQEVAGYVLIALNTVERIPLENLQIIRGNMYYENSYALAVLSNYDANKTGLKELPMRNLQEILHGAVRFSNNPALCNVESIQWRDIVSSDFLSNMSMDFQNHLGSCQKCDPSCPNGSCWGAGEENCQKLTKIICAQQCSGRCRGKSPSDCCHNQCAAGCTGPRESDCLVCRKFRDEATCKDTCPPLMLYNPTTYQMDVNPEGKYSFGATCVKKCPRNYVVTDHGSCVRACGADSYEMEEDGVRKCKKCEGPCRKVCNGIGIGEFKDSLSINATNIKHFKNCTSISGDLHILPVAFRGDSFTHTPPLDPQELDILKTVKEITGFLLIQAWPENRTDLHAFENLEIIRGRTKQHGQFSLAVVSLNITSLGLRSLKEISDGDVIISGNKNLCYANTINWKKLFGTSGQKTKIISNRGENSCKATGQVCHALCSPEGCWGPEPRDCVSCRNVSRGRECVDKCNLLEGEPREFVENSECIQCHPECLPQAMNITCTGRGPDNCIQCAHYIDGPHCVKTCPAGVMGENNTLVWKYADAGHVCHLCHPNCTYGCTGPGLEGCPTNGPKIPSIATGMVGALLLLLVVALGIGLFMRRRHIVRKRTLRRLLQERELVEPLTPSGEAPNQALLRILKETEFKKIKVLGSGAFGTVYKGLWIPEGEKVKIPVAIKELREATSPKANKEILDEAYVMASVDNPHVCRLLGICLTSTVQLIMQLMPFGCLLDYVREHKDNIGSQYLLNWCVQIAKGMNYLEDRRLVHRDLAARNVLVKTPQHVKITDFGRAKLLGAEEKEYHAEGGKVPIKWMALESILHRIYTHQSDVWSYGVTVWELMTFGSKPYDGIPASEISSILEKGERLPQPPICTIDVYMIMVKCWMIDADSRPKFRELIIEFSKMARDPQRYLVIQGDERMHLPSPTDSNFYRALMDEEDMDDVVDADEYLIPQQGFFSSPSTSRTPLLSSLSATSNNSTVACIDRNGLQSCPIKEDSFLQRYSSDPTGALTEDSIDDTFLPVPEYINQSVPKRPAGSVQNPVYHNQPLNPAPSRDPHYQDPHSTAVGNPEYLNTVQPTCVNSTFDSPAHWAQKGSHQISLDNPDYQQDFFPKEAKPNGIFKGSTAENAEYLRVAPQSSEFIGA

Rattus norvegicus [43] = assay: as §1; assay type: ADME, organism-based; set-up: dose 10 mg/kg, route oral, time infinity; settings: in vivo; outline: as §2
Rattus norvegicus [44] = assay: as §3; assay type: ADME, organism-based; settings: in vivo; outline: as §2
Rattus norvegicus [45] = assay: as §6; assay type: ADME, organism-based; settings: in vivo; outline: as §2

C=CC(=O)Nc1cccc(-n2c(=O)cc(C)c3cnc(Nc4ccc(OCCN(C)C)cc4OC)nc32)c1
Ratio IC50 [1]: > 100
AUC(0-inf) [2]: 0.66 µM·h
clearance [3]: 150 mL/min/kg
inhibition in vivo at 30 mg/kg (Mus musculus [4]): 90%
Kd [5]: 30 nM
inhibition in vivo at 30 mg/kg (Mus musculus [6]): > 50%
Activity [7]: 4%
fraction unbound at 5 µM [8]: 0.27
Kd [9]: 2800 nM
IC50 (A-431): 2400 nM
efflux ratio (rat MDR1 (P-gp) [10]): > 37
Ratio IC50 [11]: > 100
AUC(0-inf) [12]: 0.33 µM·h
Kd [13]: 220 nM
bioavailability [14]: 10%
Kd [15]: 130 nM
fraction unbound at 5 µM [16]: 0.54
IC50 (NCI-H1975 [17]): 4 nM
efflux ratio (human MDR1 (P-gp) [18]): > 37
Kd [19]: 220 nM
Kd [20]: 410 nM
IC50 [21]: 9 nM
Activity [22]: 17%
fraction unbound at 5 µM [23]: 0.46
Vd [24]: 22 L/kg
IC50 [25]: 1050 nM
Kd [26]: 140 nM
Kd [27]: 430 nM
Kd [28]: 0.96 nM
Kd [29]: 320 nM
Papp (human MDR1 (P-gp) [30]): 10 ×10⁻⁶ cm/s
Cmax [31]: 100 nM
Papp (rat MDR1 (P-gp) [32]): 10 ×10⁻⁶ cm/s
half-life [33]: 4.5 h
fraction unbound at 5 µM [34]: 0.25
Activity (Mus musculus [35]): Non-toxic
inhibition in vivo at 30 mg/kg (NCI-H1975 [36]; read-out: TGI): 90%
AUC(0-t) at 336 h [37]: 0.56 µM·h
Activity (Rattus norvegicus [38]): Non-toxic
Kd [39]: 81 nM
IC50 [40]: 28 nM
Kd [41]: 290 nM

C=CC(=O)Nc1cccc(-n2c(=O)c(Cc3ccccc3)cc3cnc(Nc4ccc(N5CCN(C)CC5)cc4OC)nc32)c1
IC50 (A-431): 250 nM
IC50 (NCI-H1975 [17]): 4 nM
IC50 [40]: 18 nM

C=CC(=O)Nc1cccc(-n2c(=O)ccc3cnc(Nc4ccc(N5CCN(C)CC5)cc4OC)nc32)c1
Ratio IC50 [1]: 17
AUC(0-inf) [2]: 0.18 µM·h
clearance [3]: 148 mL/min/kg
IC50 (A-431): 5230 nM
Ratio IC50 [11]: 17
bioavailability [14]: 6.6%
IC50 (NCI-H1975 [17]): 8 nM
IC50 [21]: 3 nM
Vd [24]: 19 L/kg
IC50 [25]: 50 nM
half-life [33]: 1.4 h
IC50 [42]: 3 nM
IC50 [40]: 4 nM

C=CC(=O)Nc1cccc(-n2c(=O)cc(C)c3cnc(Nc4ccc(N5CCNCC5)cc4OC)nc32)c1
IC50 (A-431): > 1000 nM
IC50 (NCI-H1975 [17]): 68 nM
IC50 [40]: 211 nM

C=CC(=O)Nc1cccc(-n2c(=O)cc(C)c3cnc(Nc4ccc(N5CCN(C(C)=O)CC5)cc4OC)nc32)c1
IC50 (A-431): > 5000 nM
IC50 (NCI-H1975 [17]): 30 nM
IC50 [40]: 58 nM

C=CC(=O)Nc1cccc(-n2c(=O)cc(C)c3cnc(Nc4ccc(N(C)CCN(C)C)cc4OC)nc32)c1
AUC (Rattus norvegicus [43]): 0.16 µM·h
CL (Rattus norvegicus [44]): 128 mL/min/kg
inhibition in vivo at 30 mg/kg (Mus musculus [4]): 80%
IC50 (A-431): > 1000 nM
F (Rattus norvegicus [45]): 21%
IC50 (NCI-H1975 [17]): 8 nM
IC50 [21]: 12 nM
Vd [24]: 20 L/kg
IC50 [25]: 521 nM
half-life [33]: 2.6 h
IC50 [42]: 6 nM
TGI (NCI-H1975 [36]): Active
Activity (Rattus norvegicus [38]): Non-toxic
IC50 [40]: 22 nM
